Results taken from ChEMBL document CHEMBL4428073, “Design, Synthesis, and Bioactivation of O-Glycosylated Prodrugs of the Natural Nitric Oxide Precursor N(ω)-Hydroxy-l-arginine” (J Med Chem, 2016).
Active and inactive are the calls of the source. The calls are words filed in the database; no cut-off is given here.

Tests used:
[1] = Half life in 10 mM potassium phosphate buffer at 250 uM at pH 7.4 at 37 degC by HPLC analysis; format: physicochemical
How it was run: (§1)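 Half-life from incubations at 250 µM in 10 mM potassium phosphate buffer, 37 °C, pH 7.4 or 9.0. Sampling at 3, 6 and 24 h. HPLC of o-phthalaldehyde derivatives with fluorescence detection (ex 338 nm, em 425 nm).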

[2] = target: Beta-galactosidase (Escherichia coli, UniProt Q8VNN2); assay: Prodrug activation assessed as recombinant Escherichia coli beta-galactosidase-mediated Nomega-hydroxy-L-arginine formation at 500 uM measured up to 150 mins by HPLC analysis; conditions: 2.5 h
How it was run: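 Recombinant E. coli β-galactosidase (25 U/mL) pre-incubated 3 min at 37 °C in 50 mM triethanolamine pH 7.0, then prodrug added at 500 µM. Samples at 0, 15, 45, 90 and 150 min stopped with ice-cold MeOH, centrifuged and analysed by o-phthalaldehyde/fluorescence HPLC. No-enzyme controls included.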

[3] = target: T1, Nitric oxide synthase, inducible (Mus musculus, UniProt P29477); assay: Prodrug activation in LPS-stimulated mouse […] cells assessed as iNOS-mediated Nomega-hydroxy-L-arginine formation by measuring increase in NO release at 1 mM incubated for 2.5 hrs by Hoechst 33342/DAF-FM-DA staining based fluorescence microscopic analysis; conditions: 1000 µM
T1 sequence (P29477 whole entry): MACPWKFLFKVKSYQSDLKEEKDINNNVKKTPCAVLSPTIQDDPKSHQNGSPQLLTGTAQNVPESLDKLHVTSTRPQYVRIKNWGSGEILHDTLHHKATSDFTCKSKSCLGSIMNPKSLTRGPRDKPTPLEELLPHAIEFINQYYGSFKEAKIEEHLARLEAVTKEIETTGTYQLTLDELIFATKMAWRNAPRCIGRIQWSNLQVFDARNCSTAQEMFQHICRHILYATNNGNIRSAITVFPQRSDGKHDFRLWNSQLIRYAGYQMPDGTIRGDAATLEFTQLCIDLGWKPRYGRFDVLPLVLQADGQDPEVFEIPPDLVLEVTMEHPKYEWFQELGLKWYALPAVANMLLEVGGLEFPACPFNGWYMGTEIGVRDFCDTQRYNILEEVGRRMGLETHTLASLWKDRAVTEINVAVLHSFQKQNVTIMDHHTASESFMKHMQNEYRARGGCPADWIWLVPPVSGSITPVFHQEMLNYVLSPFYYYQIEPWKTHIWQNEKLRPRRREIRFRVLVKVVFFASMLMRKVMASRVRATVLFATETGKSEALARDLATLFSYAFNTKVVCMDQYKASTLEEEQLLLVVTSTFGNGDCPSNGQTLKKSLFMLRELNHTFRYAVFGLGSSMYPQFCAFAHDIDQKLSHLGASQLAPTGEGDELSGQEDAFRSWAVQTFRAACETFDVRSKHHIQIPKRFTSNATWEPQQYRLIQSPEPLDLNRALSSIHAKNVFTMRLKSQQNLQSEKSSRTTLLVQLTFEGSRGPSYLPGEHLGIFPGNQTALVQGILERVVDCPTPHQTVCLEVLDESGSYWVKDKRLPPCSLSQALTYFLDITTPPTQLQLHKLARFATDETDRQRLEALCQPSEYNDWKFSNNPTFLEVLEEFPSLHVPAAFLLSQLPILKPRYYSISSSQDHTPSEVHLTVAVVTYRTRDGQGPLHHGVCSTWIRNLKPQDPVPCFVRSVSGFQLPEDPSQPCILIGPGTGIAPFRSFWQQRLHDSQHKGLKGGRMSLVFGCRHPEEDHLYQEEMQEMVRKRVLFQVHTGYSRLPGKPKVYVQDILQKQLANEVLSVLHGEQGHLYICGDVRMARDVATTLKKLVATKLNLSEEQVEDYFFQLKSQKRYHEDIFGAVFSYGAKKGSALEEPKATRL
How it was run: (§2)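 Washed into arginine/lysine-free DMEM with 2% FBS. Compound 1 mM final from DPBS++ stock, 150 min (L-NAME co-incubated where stated). Then 5 µM DAF-FM-DA plus 10 µM Hoechst 15 min. Six images per well, triplicate wells. Cell-normalized intensity minus DPBS++ control, scaled to reference substrate = 100%. Mean ± SEM.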

[4] = Half life in 10 mM potassium phosphate buffer at 250 uM at pH 9 at 37 degC by HPLC analysis; format: physicochemical; how it was run: as §1
[5] = Prodrug activation assessed as almond beta-glucosidase-mediated Nomega-hydroxy-L-arginine formation at 500 uM measured up to 150 mins by HPLC analysis; conditions: prunus dulcis, 2.5 h
How it was run: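 β-Glucosidase (recombinant, almond; 33 U/mL) pre-incubated 3 min at 37 °C in 50 mM triethanolamine pH 7.0. Reaction started with prodrug (500 µM). Aliquots at 0, 15, 45, 90 and 150 min quenched with equal volume ice-cold MeOH, then centrifuged. Supernatant analysed by o-phthalaldehyde/fluorescence HPLC. No-enzyme controls run alongside. Mean ± SD, n = 2-3.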

[6] = target: T1, Nitric oxide synthase, inducible; assay: Prodrug activation in LPS-stimulated mouse […] cells assessed as iNOS-mediated Nomega-hydroxy-L-arginine formation by measuring increase in NO release at 1 mM incubated for 2.5 hrs in presence of NOS inhibitor L-NAME by Hoechst 33342/DAF-FM-DA staining based fluorescence microscopic analysis; conditions: 1000 µM; how it was run: as §2
[7] = Chemical stability in 10 mM potassium phosphate buffer at 250 uM at pH 7.4 incubated up to 24 hrs at 37 degC by HPLC analysis; format: physicochemical; conditions: pH 7.4, 24 h
How it was run: (§3)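 Compound at 250 µM in 10 mM potassium phosphate buffer at pH 2.0, 7.4 or 9.0, 37 °C. Samples taken at 3, 6 and 24 h, diluted 1:1 with 100 mM potassium phosphate pH 7.4. Analysed by HPLC after o-phthalaldehyde derivatization: RP18 column at 37 °C, fluorescence detection (ex 338 nm, em 425 nm).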

[8] = Chemical stability in 10 mM potassium phosphate buffer at 250 uM at pH 9 incubated up to 24 hrs at 37 degC by HPLC analysis; format: physicochemical; conditions: pH 9, 24 h; how it was run: as §3
[9] = Chemical stability in 10 mM potassium phosphate buffer at 250 uM at pH 2 incubated up to 24 hrs at 37 degC by HPLC analysis; format: physicochemical; conditions: pH 2, 24 h; how it was run: as §3
[10] = Prodrug activation assessed as porcine liver carboxylesterase/recombinant Escherichia coli beta-galactosidase-mediated Nomega-hydroxy-L-arginine formation by measuring NO release at 500 uM preincubated for 150 mins followed by recombinant mouse iNOS and NADPH addition incubated for 30 mins followed by LDH and sodium pyruvate addition measured after 15 mins by Griess assay; conditions: 0.5 h
[11] = tested on: J774.A1; assay: Toxicity in mouse […] cells assessed as induction of apoptosis up to 1 mM after 2.5 hrs by Hoechst 33342/DAPI/GFP staining based fluorescence microscopic analysis; format: cell-based; conditions: j774.a1, 2.5 h
How it was run: (§4)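 Stained with Hoechst 33342 and DAF-FM-DA, then imaged by automated fluorescence microscopy (about 1000 cells per well). Cell shape, blebbing, apoptosis and cell numbers judged against DPBS++ vehicle controls.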

[12] = tested on: J774.A1; assay: Toxicity in mouse […] cells assessed as reduction in cell proliferation up to 1 mM after 2.5 hrs by Hoechst 33342/DAF-FM-DA staining based fluorescence microscopic analysis; conditions: j774.a1, 2.5 h; how it was run: as §4
[13] = target: T2, Nitric oxide synthase, inducible (Mus musculus) (UniProt P29477); assay: Substrate activity at iNOS in LPS-stimulated mouse J744A.1 cells assessed as increase in NO release at 1 mM incubated for 2.5 hrs by Hoechst 33342/DAF-FM-DA staining based fluorescence microscopic analysis; how it was run: as §2
T2 sequence (whole entry): T1 sequence (P29477 whole entry)

[14] = target: T2, Nitric oxide synthase, inducible (Mus musculus); assay: Substrate activity at recombinant mouse iNOS assessed as increase in NO release incubated for 30 mins in presence of NADPH followed by LDH and sodium pyruvate addition measured after 15 mins by Griess assay
[15] = tested on: J774.A1; assay: Toxicity in mouse […] cells assessed as changes in cell shape up to 1 mM after 2.5 hrs by Hoechst 33342/DAPI/GFP staining based fluorescence microscopic analysis; conditions: j774.a1, 2.5 h; how it was run: as §4
[16] = tested on: J774.A1; assay: Toxicity in mouse […] cells assessed as appearance of cell blebbing up to 1 mM after 2.5 hrs by Hoechst 33342/DAPI/GFP staining based fluorescence microscopic analysis; conditions: j774.a1, 2.5 h; how it was run: as §4
[17] = Prodrug activation assessed as porcine liver carboxylesterase/beta-galactosidase-mediated Nomega-hydroxy-L-arginine formation at 500 uM measured up to 150 mins by HPLC analysis; parameters: species or system Sus scrofa; conditions: pig, 2.5 h
How it was run: (§5)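 Porcine liver carboxylesterase (133 U/mL) plus β-galactosidase (33 U/mL) pre-incubated 3 min at 37 °C in 50 mM triethanolamine pH 7.0. Started with prodrug at 500 µM. Samples at 0–150 min quenched with cold MeOH, centrifuged and analysed by o-phthalaldehyde/fluorescence HPLC. No-enzyme controls included.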

[18] = target: T3, Liver carboxylesterase (Sus scrofa, UniProt Q29550); assay: Prodrug activation assessed as porcine liver carboxylesterase-mediated Sodium Nomega-(beta-D-Galactopyranos-1-yloxy)-L-arginine formation at 500 uM measured up to 150 mins by HPLC analysis; conditions: pig, 2.5 h; how it was run: as §5
T3 sequence (Q29550 whole entry): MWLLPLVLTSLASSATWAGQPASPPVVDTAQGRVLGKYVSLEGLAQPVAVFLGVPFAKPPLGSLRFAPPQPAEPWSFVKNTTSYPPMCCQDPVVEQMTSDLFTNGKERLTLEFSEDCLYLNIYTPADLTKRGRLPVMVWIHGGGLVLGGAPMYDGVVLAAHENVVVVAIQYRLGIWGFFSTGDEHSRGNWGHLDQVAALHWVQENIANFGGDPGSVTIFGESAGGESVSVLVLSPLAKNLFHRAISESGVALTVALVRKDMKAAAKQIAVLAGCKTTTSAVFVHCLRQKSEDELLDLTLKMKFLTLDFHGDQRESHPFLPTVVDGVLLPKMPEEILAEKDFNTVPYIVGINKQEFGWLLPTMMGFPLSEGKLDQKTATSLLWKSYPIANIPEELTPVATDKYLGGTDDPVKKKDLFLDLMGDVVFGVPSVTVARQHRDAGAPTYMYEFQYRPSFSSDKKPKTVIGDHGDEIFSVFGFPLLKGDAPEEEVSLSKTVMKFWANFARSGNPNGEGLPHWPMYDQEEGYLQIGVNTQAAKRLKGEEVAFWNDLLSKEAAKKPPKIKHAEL

Beta-galactosidase, sequence (Q8VNN2 whole entry): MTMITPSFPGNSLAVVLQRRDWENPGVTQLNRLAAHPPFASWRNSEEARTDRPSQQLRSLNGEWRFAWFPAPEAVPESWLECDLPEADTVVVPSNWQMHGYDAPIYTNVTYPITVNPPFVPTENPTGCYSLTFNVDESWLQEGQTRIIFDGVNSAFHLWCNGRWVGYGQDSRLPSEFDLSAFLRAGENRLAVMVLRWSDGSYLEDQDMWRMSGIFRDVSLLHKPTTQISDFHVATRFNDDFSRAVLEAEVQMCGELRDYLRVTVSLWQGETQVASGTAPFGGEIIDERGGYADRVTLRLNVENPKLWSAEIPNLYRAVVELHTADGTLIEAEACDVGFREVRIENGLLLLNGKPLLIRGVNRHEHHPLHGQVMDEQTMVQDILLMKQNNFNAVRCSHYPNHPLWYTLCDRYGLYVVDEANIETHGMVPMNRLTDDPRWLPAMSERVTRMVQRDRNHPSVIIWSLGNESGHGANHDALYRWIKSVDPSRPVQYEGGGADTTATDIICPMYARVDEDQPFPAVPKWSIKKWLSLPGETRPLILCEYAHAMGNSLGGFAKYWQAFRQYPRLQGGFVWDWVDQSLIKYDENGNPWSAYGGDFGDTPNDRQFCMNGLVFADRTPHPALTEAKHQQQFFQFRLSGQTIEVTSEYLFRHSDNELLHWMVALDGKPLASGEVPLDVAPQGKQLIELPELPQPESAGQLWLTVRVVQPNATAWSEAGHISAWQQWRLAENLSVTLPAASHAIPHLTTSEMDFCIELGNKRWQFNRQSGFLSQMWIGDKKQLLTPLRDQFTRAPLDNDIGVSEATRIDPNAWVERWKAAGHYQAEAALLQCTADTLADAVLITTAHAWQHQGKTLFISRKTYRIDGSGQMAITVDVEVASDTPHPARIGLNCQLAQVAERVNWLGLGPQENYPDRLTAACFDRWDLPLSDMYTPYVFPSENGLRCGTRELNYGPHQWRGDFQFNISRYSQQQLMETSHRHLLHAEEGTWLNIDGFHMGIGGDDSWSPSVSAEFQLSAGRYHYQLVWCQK

SMILES: CC(=O)OC[C@H]1O[C@@H](O/N=C(\N)NCCC[C@H](N)C(=O)O)[C@H](OC(C)=O)[C@@H](OC(C)=O)[C@H]1OC(C)=O.Cl.Cl
- half-life at 250 µM [1]: > 24 h
- Drug metabolism [2]: Metabolite_Notdetected
- Drug metabolism [3]: Metabolite_Notdetected
- half-life at 250 µM [4]: > 24 h

SMILES: CC(=O)OC[C@H]1O[C@@H](O/N=C(\N)NCCC[C@H](N)C(=O)O)[C@H](OC(C)=O)[C@@H](OC(C)=O)[C@@H]1OC(C)=O.Cl.Cl
- Drug metabolism [5]: Metabolite_Detected
- Drug metabolism [6]: Metabolite_Notdetected
- Drug metabolism [3]: Metabolite_Detected

SMILES: N/C(=N\O[C@@H]1O[C@H](CO)[C@H](O)[C@H](O)[C@H]1O)NCCC[C@H](N)C(=O)[O-].[Na+]
- Drug metabolism [5]: Metabolite_Detected
- Stability [7]: Stable
- Drug metabolism [2]: Metabolite_Detected
- Stability [8]: Stable
- Stability [9]: Stable
- Drug metabolism [3]: Metabolite_Notdetected
- Drug metabolism [10]: Metabolite_Detected

SMILES: CCOC(=O)[C@@H](N)CCCN/C(N)=N/O[C@@H]1O[C@H](COC(C)=O)[C@@H](OC(C)=O)[C@H](OC(C)=O)[C@H]1OC(C)=O.Cl.Cl
- Drug metabolism [6]: Metabolite_Notdetected
- Drug metabolism [3]: Metabolite_Detected

SMILES: N=C(NO)NCCC[C@H](N)C(=O)O
- Activity [11]: Non-Toxic
- Activity [12]: Non-Toxic
- Activity [13]: Active
- Activity [14]: Active
- Activity [15]: Non-Toxic
- Activity [16]: Non-Toxic

SMILES: CCOC(=O)[C@@H](N)CCCN/C(N)=N/O[C@@H]1O[C@H](COC(C)=O)[C@H](OC(C)=O)[C@H](OC(C)=O)[C@H]1OC(C)=O.Cl.Cl
- Drug metabolism [6]: Metabolite_Notdetected

SMILES: CCOC(=O)[C@@H](N)CCCN/C(N)=N/O[C@@H]1O[C@H](CO)[C@H](O)[C@H](O)[C@H]1O.Cl.Cl
- half-life at 250 µM [1]: 10 to 12 h
- Drug metabolism [17]: Metabolite_Detected
- Drug metabolism [18]: Metabolite_Detected
- Drug metabolism [3]: Metabolite_Notdetected
- half-life at 250 µM [4]: 10 to 12 h
- Drug metabolism [10]: Metabolite_Detected

SMILES: CCOC(=O)[C@@H](N)CCCN/C(N)=N/O[C@@H]1O[C@H](CO)[C@@H](O)[C@H](O)[C@H]1O.Cl.Cl
- Drug metabolism [6]: Metabolite_Notdetected
- Drug metabolism [3]: Metabolite_Detected

SMILES: N/C(=N\O[C@@H]1O[C@H](CO)[C@@H](O)[C@H](O)[C@H]1O)NCCC[C@H](N)C(=O)[O-].[Na+]
- Drug metabolism [5]: Metabolite_Detected
- Drug metabolism [6]: Metabolite_Notdetected
- Drug metabolism [3]: Metabolite_Detected
